Reference: ChEMBL document CHEMBL1142277, “Toward a structure-based model of salvinorin A recognition of the kappa-opioid receptor” (J Med Chem, 2008)

Key:
Type in all cases: cell-based
[1] = biological target: Kappa-type opioid receptor (Rattus norvegicus, UniProt P34975); experiment: Displacement of [3H]diprenorphine from rat kappa opioid receptor expressed in HEK293 cells
How it was run: (§1)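 Whole-cell binding: HEK-293 cells transiently transfected (calcium phosphate, 10–20 µg pcDNA) with wild-type, point-mutant or chimeric receptor, harvested 48–72 h later, washed and resuspended in 25 mM HEPES pH 7.4. Incubated with [3H]-diprenorphine, room temperature, 90 min. Separation by filtration on PEI-presoaked GF/C filters, scintillation counting. Nonspecific binding with 100 µM naloxone, norBNI or salvinorin A. Triplicates, nonlinear regression.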

[2] = biological target: Kappa-type opioid receptor (Rattus norvegicus, UniProt P34975, Y313A); experiment: Displacement of [3H]diprenorphine from rat kappa opioid receptor Y313A mutant expressed in HEK293 cells; how it was run: as §1
Kappa-type opioid receptor (Rattus norvegicus, UniProt P34975, Y313A), sequence (P34975 whole entry Y313A): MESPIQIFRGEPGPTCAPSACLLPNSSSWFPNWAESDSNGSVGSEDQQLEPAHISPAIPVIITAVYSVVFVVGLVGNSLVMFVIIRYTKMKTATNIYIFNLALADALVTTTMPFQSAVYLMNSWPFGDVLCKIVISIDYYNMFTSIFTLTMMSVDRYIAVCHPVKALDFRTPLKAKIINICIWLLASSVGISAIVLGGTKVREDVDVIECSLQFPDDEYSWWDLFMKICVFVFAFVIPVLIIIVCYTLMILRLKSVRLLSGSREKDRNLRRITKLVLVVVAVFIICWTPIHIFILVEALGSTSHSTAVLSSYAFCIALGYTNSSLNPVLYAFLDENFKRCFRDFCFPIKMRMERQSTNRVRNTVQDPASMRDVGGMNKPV

[3] = biological target: Mu-type opioid receptor (Rattus norvegicus, UniProt P33535); experiment: Displacement of [3H]diprenorphine from rat mu opioid receptor expressed in HEK293 cells; how it was run: as §1
Mu-type opioid receptor (Rattus norvegicus, UniProt P33535), sequence (P33535 whole entry): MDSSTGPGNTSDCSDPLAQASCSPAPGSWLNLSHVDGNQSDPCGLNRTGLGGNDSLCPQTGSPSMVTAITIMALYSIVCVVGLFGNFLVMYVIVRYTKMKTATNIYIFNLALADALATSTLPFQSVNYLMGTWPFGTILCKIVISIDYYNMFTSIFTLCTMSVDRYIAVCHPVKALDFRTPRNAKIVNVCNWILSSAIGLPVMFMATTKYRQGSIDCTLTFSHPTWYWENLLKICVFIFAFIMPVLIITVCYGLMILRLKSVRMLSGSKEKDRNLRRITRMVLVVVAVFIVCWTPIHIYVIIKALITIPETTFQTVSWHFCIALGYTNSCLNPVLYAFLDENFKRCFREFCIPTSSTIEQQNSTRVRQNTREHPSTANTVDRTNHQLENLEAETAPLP

[4] = biological target: Mu-type opioid receptor (Rattus norvegicus, UniProt P33535, W318A); experiment: Displacement of [3H]diprenorphine from rat mu opioid receptor W318A mutant expressed in HEK293 cells; how it was run: as §1
Mu-type opioid receptor (Rattus norvegicus, UniProt P33535, W318A), sequence (P33535 whole entry W318A): as the sequence (P33535 whole entry) above, with W318A counted along it

[5] = Displacement of [3H]diprenorphine from chimeric rat kappa opioid receptor (1-141)/mu opioid receptor (151-233)/kappa opioid receptor (228-380) expressed in HEK293 cells; how it was run: as §1
[6] = Displacement of [3H]diprenorphine from chimeric rat mu opioid receptor (1-150)/kappa opioid receptor (142-227)/mu opioid receptor (234-398) expressed in HEK293 cells; how it was run: as §1
[7] = Displacement of [3H]diprenorphine from chimeric rat mu opioid receptor (1-150)/kappa opioid receptor (142-380) expressed in HEK293 cells; how it was run: as §1
[8] = Displacement of [3H]diprenorphine from chimeric rat mu opioid receptor (1-233)/kappa opioid receptor (228-380) expressed in HEK293 cells; how it was run: as §1
[9] = Displacement of [3H]diprenorphine from chimeric rat kappa opioid receptor (1-141)/mu opioid receptor (151-398) expressed in HEK293 cells; how it was run: as §1
[10] = Displacement of [3H]diprenorphine from chimeric rat kappa opioid receptor (1-227)/mu opioid receptor (234-398) expressed in HEK293 cells; how it was run: as §1
[11] = Displacement of [3H]diprenorphine from chimeric rat kappa opioid receptor (1-141)/mouse delta opioid receptor (132-372) expressed in HEK293 cells; how it was run: as §1
[12] = Displacement of [3H]diprenorphine from chimeric rat kappa opioid receptor (1-227)/mouse delta opioid receptor (215-372) expressed in HEK293 cells; how it was run: as §1

Kappa-type opioid receptor (Rattus norvegicus, UniProt P34975), sequence (P34975 whole entry): as the sequence (P34975 whole entry Y313A) above, with A313Y counted along it

Structure (SMILES)	Ki [1] [nM]	Ki [2] [nM]	Ki [3] [nM]	Ki [4] [nM]	Ki [5] [nM]	Ki [6] [nM]	Ki [7] [nM]	Ki [8] [nM]	Ki [9] [nM]	Ki [10] [nM]	Ki [11] [nM]	Ki [12] [nM]
COC(=O)[C@@H]1C[C@H](C(=O)c2ccccc2)C(=O)[C@H]2[C@@]1(C)CC[C@H]1C(=O)O[C@H](c3ccoc3)C[C@]21C	1380	3870	245	426	8320	615	4110	2310	1610	9400	> 10000	450
COC(=O)[C@@H]1C[C@H](OC(C)=O)C(=O)[C@H]2[C@@]1(C)CC[C@H]1C(=O)O[C@H](c3ccoc3)C[C@]21C [SALVINORIN A]					522	458						
